The results in this text go back to ChEMBL document CHEMBL4406880, “Design, synthesis, and bioactivity of dihydropyrimidine derivatives as kinesin spindle protein inhibitors” (Bioorg Med Chem, 2019).

In data set [1] the test system is SNB-75. Nature of the data set: Induction of apoptosis in human SNB75 cells assessed as late apoptotic cells at 2 uM incubated for 24 hrs by annexin V FITC and propidium iodide based flow cytometry (reference value: 0.59 %). In kind it is functional. For orientation: In flow cytometry, cells or beads pass a laser one at a time.
In data set [2] the test system is SNB-75. Nature of the data set: Cell cycle arrest in human SNB75 cells assessed as accumulation in S phase at 2 uM incubated for 24 hrs by propidium iodide based flow cytometry (reference value: 33.92 %). In kind it is functional. In a few lines:
(§1)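 SNB-75 cells were exposed to 2 µM for 24 h at 37 °C, 5% CO2, then washed with PBS and fixed in 70% ethanol on ice for 15 min. They were stained 1 h at room temperature with 50 µg/mL propidium iodide, 0.1 mg/mL RNase A and 0.05% Triton X-100. DNA content was read by flow cytometry to give the % of cells in pre-G1, G0/G1, S and G2/M.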

The subject of data set [3] is SNB-75. Nature of the data set: Cell cycle arrest in human SNB75 cells assessed as accumulation in preG1 phase at 2 uM incubated for 24 hrs by propidium iodide based flow cytometry (reference value: 1.85 %). In kind it is functional. In a few lines:
as §1

Data set [4] can be described thus: Inhibition of kinesin (unknown origin) assessed as reduction in ATPase activity using microtubule as substrate measured for 5 to mins. Also noted: species or system Homo sapiens.
Data set [5] deals with SNB-75. Nature of the data set: Cell cycle arrest in human SNB75 cells assessed as accumulation in G2/M phase at 2 uM incubated for 24 hrs by propidium iodide based flow cytometry (reference value: 10.46 %). The format is functional. In a few lines:
as §1

In data set [6] the test system is MDA-MB-435. Nature of the data set: Induction of apoptosis in human MDA-MB-435 cells assessed as active caspase 9 level incubated for 2 hrs by ELISA (reference value: 1). The format is functional. In a few lines:
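Caspase-9 was measured by human ELISA on cell lysates, with samples in duplicate. Samples were incubated with detection antibody for 2 h at room temperature. This was followed by 1 h with anti-rabbit IgG-HRP and 10 min with TMB substrate. After a stop solution, absorbance was read at 450 nm.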
In general terms: ELISA stands for enzyme-linked immunosorbent assay.

Data set [7] deals with SNB-75. Briefly: Induction of apoptosis in human SNB75 cells assessed as necrosis at 2 uM incubated for 24 hrs by annexin V FITC and propidium iodide based flow cytometry (reference value: 0.44 %). In kind it is functional.
The subject of data set [8] is MDA-MB-435. Nature of the data set: Induction of apoptosis in human MDA-MB-435 cells assessed as active caspase 3 level incubated for 2 hrs by ELISA (reference value: 1). The format is functional. In a few lines:
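Active caspase-3 was measured by human sandwich ELISA. Samples were incubated on the plate for 2 h at room temperature. This was followed by 1 h with detection antibody, 30 min with anti-rabbit IgG-HRP, and 30 min with chromogen, with all steps at room temperature. Absorbance was read at 450 nm, and levels were read from a standard curve.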

Data set [9] has as its system SNB-75. Briefly: Cell cycle arrest in human SNB75 cells assessed as accumulation in G0/G1 phase at 2 uM incubated for 24 hrs by propidium iodide based flow cytometry (reference value: 55.62 %). The format is functional. In a few lines: as §1
Data set [10] deals with SNB-75. Nature of the data set: Induction of apoptosis in human SNB75 cells assessed as early apoptotic cells at 2 uM incubated for 24 hrs by annexin V FITC and propidium iodide based flow cytometry (reference value: 0.82 %). The format is functional.
In data set [11] the target is Kinesin-like protein KIF11 (Homo sapiens, UniProt P52732). Nature of the data set: Inhibition of recombinant human His-tagged Eg5 (1 to 368 residues) assessed as reduction in ATPase activity by […] based assay.
The subject of a further data set is HeLa. Nature of the data set: Antiproliferative activity against human HeLa cells assessed as growth percentage incubated for 72 hrs by XTT assay. The format is functional, cell-based.
Another data set relates to MCF7. Nature of the data set: Antiproliferative activity against human MCF7 cells assessed as growth percentage incubated for 72 hrs by XTT assay. The format is functional, cell-based. As to conditions: MCF7, 72 h. (Tetrazolium dyes change colour on reduction, which living cells bring about.)
The nature of data set [12]: Growth inhibition of human HEK293 cells assessed as cell viability at 1.56 ug incubated for 48 hrs by MTT assay relative to control. The format is cell-based. As to conditions: read-out: Activity.
Data set [13] is described as follows: Growth inhibition of human HEK293 cells assessed as cell viability at 25 ug incubated for 48 hrs by MTT assay relative to control. The format is cell-based. To be noted: read-out: Activity.
Data set [14] in a line: Growth inhibition of human HEK293 cells assessed as cell viability at 6.25 ug incubated for 48 hrs by MTT assay relative to control. In kind it is cell-based. As to conditions: read-out: Activity.
Data set [15] can be described thus: Growth inhibition of human HEK293 cells assessed as cell viability at 100 ug incubated for 48 hrs by MTT assay relative to control. In kind it is cell-based. To be noted: read-out: Activity.
A short description of data set [16]: Growth inhibition of human HEK293 cells assessed as cell viability at 0.39 ug incubated for 48 hrs by MTT assay relative to control. The format is cell-based. As to conditions: read-out: Activity.

Chain of Kinesin-like protein KIF11 (P52732 whole entry, the tested form may be a part): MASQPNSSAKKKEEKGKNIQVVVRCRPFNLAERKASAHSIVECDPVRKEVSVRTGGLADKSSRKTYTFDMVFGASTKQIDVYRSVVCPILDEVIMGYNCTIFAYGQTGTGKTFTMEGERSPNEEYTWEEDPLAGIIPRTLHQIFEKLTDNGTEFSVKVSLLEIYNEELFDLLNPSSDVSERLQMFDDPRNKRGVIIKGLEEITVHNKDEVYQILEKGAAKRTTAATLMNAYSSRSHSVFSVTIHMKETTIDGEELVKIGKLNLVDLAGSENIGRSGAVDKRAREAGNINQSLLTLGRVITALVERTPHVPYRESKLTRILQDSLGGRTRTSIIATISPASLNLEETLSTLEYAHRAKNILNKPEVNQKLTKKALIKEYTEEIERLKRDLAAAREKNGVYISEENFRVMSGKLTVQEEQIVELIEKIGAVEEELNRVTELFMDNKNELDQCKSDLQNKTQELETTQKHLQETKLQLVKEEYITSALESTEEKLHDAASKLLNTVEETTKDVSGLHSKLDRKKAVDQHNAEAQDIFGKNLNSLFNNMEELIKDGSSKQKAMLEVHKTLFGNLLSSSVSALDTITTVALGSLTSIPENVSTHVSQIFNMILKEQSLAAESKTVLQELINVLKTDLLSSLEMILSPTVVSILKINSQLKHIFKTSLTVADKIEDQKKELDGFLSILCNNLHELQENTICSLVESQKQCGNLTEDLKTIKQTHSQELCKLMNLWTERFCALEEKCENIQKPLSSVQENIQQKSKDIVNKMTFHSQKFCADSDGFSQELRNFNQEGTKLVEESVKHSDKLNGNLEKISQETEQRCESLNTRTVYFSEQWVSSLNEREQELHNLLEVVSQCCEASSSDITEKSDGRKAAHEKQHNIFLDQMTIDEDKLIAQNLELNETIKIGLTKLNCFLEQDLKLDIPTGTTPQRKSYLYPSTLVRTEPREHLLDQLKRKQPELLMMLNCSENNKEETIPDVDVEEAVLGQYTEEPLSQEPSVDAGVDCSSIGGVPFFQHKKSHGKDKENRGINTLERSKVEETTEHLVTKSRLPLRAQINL

Broadly, the IC50 is the concentration needed to halve the response being measured. As to `CCOC(=O)C1=C(C)NC(=S)NC1c1cccc(O)c1` (centres undefined) [MONASTROL], the Activity in the data set on SNB-75 [1] was 15.54%; with SNB-75 [2], 29.18%; in the data set on SNB-75 [3] it was 22.58%; with SNB-75 [5] it was 41.26%; in the data set on SNB-75 [7] it was 2.32%; in the data set on SNB-75 [9], 29.56%. For the same compound, the Activity in the data set with SNB-75 [10] is recorded as 4.72%. Also, the IC50 in [4] and in data set [11] was 20 µM each time. Further, the “fold change (FC)” value with MDA-MB-435 [6] came out at 11.92; in the data set on MDA-MB-435 [8] it was 6.9.

As to `CC1=C(C(=O)OCc2ccccc2)C(c2ccco2)NC(=O)N1` (centres undefined), the IC50 with HeLa came to 40 µM; in the data set on MCF7 it was 55 µM.

`COc1cccc2c1C(=O)c1c(O)c3c(c(O)c1C2=O)C[C@@](O)(C(=O)CO)C[C@@H]3O[C@H]1C[C@H](N)[C@H](O)[C@H](C)O1` [DOXORUBICIN]: the viability at 48 h, 1.56 ug in [12] turned out to be 64.7%. Besides, the viability at 48 h, 25 ug in [13] was found to be 43.6%. The viability at 48 h, 6.25 ug in [14] amounted to 55.2%. Moreover, the viability at 48 h, 100 ug in [15] amounted to 33.8%. The viability at 48 h, 0.39 ug in [16] stood at 75.1%.

Take `CC1=C(C(=O)c2ccccc2)C(c2cccc(O)c2)NC(=S)N1C` (centres undefined): the IC50 in data set [4] stood at 0.1 µM.
